In paper PMC11184607 (ACS Pharmacology & Translational Science, 2024):
pEC50, pIC50: −log10 of the molar value. Bridge positions count the residues as written; N and C are the ends. Square brackets hold non-standard residues; d marks the D form. Peptide text beside a SMILES is read from it. * marks the point of attachment. NMeTrp(1-(4-Br-benzyl)) = CN[C@@H](Cc1cn(Cc2ccc(Br)cc2)c2ccccc12)C(=O)O; Butanoyl(2R-oxy,4-CN) = N#CCC[C@@H](O)C(=O)O; Abu(4,4,4-F3) = N[C@@H](CC(F)(F)F)C(=O)O; dNMeaIle = CC[C@H](C)[C@@H](NC)C(=O)O; NMe2Val = CC(C)[C@@H](C(=O)*)N(C)C; NMeI = CC[C@H](C)[C@H](NC)C(=O)O; NMeT = CN[C@H](C(=O)O)[C@@H](C)O; NMeL = CN[C@@H](CC(C)C)C(=O)O; Hiv = CC(C)[C@H](O)C(=O)O; NMeS = CN[C@@H](CO)C(=O)O; NMeA = CN[C@@H](C)C(=O)O; dNMeA = CN[C@H](C)C(=O)O

Tests used:
SPs of Sec61 substrates = settings: read-out: IC50, SPs of other (insensitive) Sec61 substrates; cited from earlier work
[1] = test system: WT and mutant (R66I) Sec61α HCT116 colon cancer cells; test: Viability of WT versus Sec61α R66I mutant HCT116 cells; format: cell-based, human; settings: for Effect of Sec61α R66I mutation on cytotoxic response relative to WT HCT116 cells: 72 h and 6 days (3 + 3 day exposure)
U87-MG GBM cells = test: Cell viability; format: cell-based, human; settings: 72 h
Outline: (§1)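 Cells are grown at 37 °C in 5% CO2. U87-MG and U251 are in MEM with 10% FBS, SF-268 in DMEM with 10% FBS, and SF-295 in RPMI 1640 with 10% FBS. HUVECs are pooled donors. Exposure is to the test compound (0.1 nM–1 μM) or 0.1% DMSO for 72 h. Viability is read by ATP luminescence as % of vehicle, n = 3 wells. […] comes from a logistic nonlinear fit over three independent comparisons.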

[2] = test system: HEK293FRT cells expressing WT or mutant (R66I) Sec61α; test: Viability of WT versus Sec61α R66I mutant HEK293 cells; format: cell-based, human; settings: 72 h or 3 + 3 day exposure
Outline: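 HEK293FRT cells carrying Sec61α R66I, with wild-type comparators, are grown in DMEM with 10% FBS, 6 mM L-glutamine and 1 mM pyruvate. They are exposed to increasing test compound concentrations or 0.1% DMSO for 72 h, or 3 + 3 days to avoid nutrient deprivation. ATP viability is read as % of vehicle, n = 3 wells. Logistic nonlinear fit; ≥3 independent experiments.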

[3] = test system: patient-derived GSCs (M120, MGG6, M76, GBM8, and 157); format: cell-based, human; settings: read-out: EC50 values, five GSC lines (M120, MGG6, M76, GBM8, 157); 72 h
Hsp90 = test: Immunoblot of Hsp90 in U87-MG cells; format: cell-based, human; settings: 1 30 nM, 2 1 μM, 24 h
Outline: (§2)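 U87-MG cells in MEM with 10% FBS are exposed 24 h to test compound (30 nM or 1 μM) or 0.1% DMSO. Protein-matched lysates (BCA) are run on SDS-PAGE, transferred to PVDF and detected with HRP secondary. Signals are normalized to α-tubulin and expressed relative to control. Three independent experiments; one-way ANOVA then t-test.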

VCAM1 [4] = test: Immunoblot of TNFα-stimulated VCAM1 in SF-295 cells; format: cell-based, human; settings: for Efficacy in suppressing TNFα-stimulated VCAM1 expression: 1 µM, 24 h; for pIC50: read-out: IC50, VCAM1 expression, TNFα 10 ng/mL, 24 h
Outline: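 SF-295 cells (RPMI 1640, 10% FBS) are cotreated 24 h with increasing concentrations of test compound plus TNFα 10 ng/mL. Controls are 0.1% DMSO-treated and untreated cells. VCAM1 and ICAM1 are immunoblotted after SDS-PAGE and PVDF transfer. Signals are normalized to a loading control. Concentration–response is fit to a logistic equation by nonlinear regression.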

SF-295 GBM cells = test: Cell viability; format: cell-based, human; settings: 72 h
Outline: as §1

Hsp70 = test: Immunoblot of Hsp70 in U87-MG cells; format: cell-based, human; settings: 1 30 nM, 2 1 μM, 24 h
Outline: as §2

VEGF-A = VEGF-A in cell culture medium by ELISA; format: cell-based, human; settings: 1 µM, sustained 24 h after removal
VCAM1 [5] = test: Immunoblot of VCAM1 transiently expressed in HEK293 cells; format: cell-based, human; settings: 1 µM, 24 h
BiP = test: Immunoblot of BiP expression; format: cell-based, human; settings: for BiP expression: HUVECs and U87-MG cells, 1 μM, 24 h
[6] = test system: human cytokines and chemokines in the SF-268 secretome; test: Secretome profiling of human cytokines/chemokines in SF-268 conditioned medium; format: cell-based; settings: SF-268, 1 μM, medium collected 24 h after removal, relative to vehicle
Outline: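 SF-268 cells are seeded in 96-well plates; next day they get complete medium with test compound (1 μM) or 0.1% DMSO for 24 h. Medium is then replaced by serum-free medium for a further 24 h. Conditioned medium is concentrated by centrifugation (75 min, 4000g), flash-frozen and run on a 48-plex multiplex laser-bead cytokine/chemokine immunoassay. 43 analytes are quantified (five below detection dropped); data are % of vehicle.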

cancer cell lines = settings: cited from earlier work
calreticulin (CALR) = test: Immunoblot of calreticulin expression in U87-MG cells; format: cell-based, human; settings: 1 μM, 24 h
Outline: as §2

[7] = target: Gaussia luciferase (GLuc); test: Gaussia luciferase; format: cell-based, human; settings: 18 h; for Functional inhibition of GLuc secretion: relative to 1–3 or AprA
Outline: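 U87-MG cells stably express GLuc after lentiviral transduction. Cells are seeded at 3000/well, allowed to adhere overnight, then given test compound or 0.1% DMSO for 18 h. Conditioned medium is read for luminescence with 1.2 μM final coelenterazine (3 s wait, 0.5 s integration). Adherent-cell ATP viability is read at the same time. Data are % of vehicle; IC50 comes from a logistic nonlinear fit; n ≥3 independent experiments.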

[8] = test system: UPR markers (BiP, CHOP, sXBP1, GADD34, IRE1) mRNA; test: qPCR of ER stress; format: cell-based, human; settings: 300 nM, 24 h
Outline: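 GSC neurospheres (MGG6, 83, M76, GBM8) are treated 24 h with test compound 80 nM, thapsigargin 300 nM, both together, or 0.1% DMSO. BiP, CHOP, sXBP1, GADD34 and IRE1 mRNA are measured by qPCR normalized to GAPDH and expressed as fold-change versus vehicle.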

CC(C)C[C@@H]1NC(=O)[C@H](Cc2cn(Cc3ccc(Br)cc3)c3ccccc23)N(C)C(=O)[C@H](CC(F)(F)F)NC(=O)[C@H](CC(C)C)N(C)C(=O)[C@H](CC(F)(F)F)NC(=O)[C@@H](CCC#N)OC(=O)[C@H](C)N(C)C1=O [KZR-8445] (cyclo(L[NMeA][Butanoyl(2R-oxy,4-CN)][Abu(4,4,4-F3)][NMeL][Abu(4,4,4-F3)][NMeTrp(1-(4-Br-benzyl))]))
pIC50 (SPs of Sec61 substrates): < 4.60

CC[C@H](C)[C@H]1C(=O)N[C@@H](C)C(=O)N(C)[C@@H](CC(C)C)C(=O)N[C@@H](Cc2ccc(OC)cc2)C(=O)N(C)[C@H](C)C(=O)O[C@H](C)[C@H](N(C)C(=O)[C@H](CC(C)C)N(C)C(=O)[C@H](COC)N(C)C(=O)[C@@H](OC(=O)[C@H](C(C)C)N(C)C)C(C)C)C(=O)N(C)[C@@H](COC)C(=O)N1C [compound 2, [L-Hiv^2]-CbA] (NMe2Val-[Hiv][NMeS](Me)[NMeL][NMeT][NMeS](Me)[NMeI]A[NMeL]Y(Me)[dNMeA]; ester 4-C)
Effect of Sec61α R66I mutation on cytotoxic response relative to WT HCT116 cells [1]: decrease in cytotoxic efficacy | Fold less potent than 1, U87-MG cells (U87-MG GBM cells): approximately 13 fold | Response of mutant Sec61(R66I) HEK293 cells relative to WT [2]: patterns of resistance | pEC50 [3]: > 5.52 | Hsp90 expression (Hsp90): upregulation | Fold greater sensitivity of VCAM1 to 2 than to 3 (VCAM1 [4]): approximately 7 fold | Efficacy in suppressing TNFα-stimulated VCAM1 expression (VCAM1 [4]): fully efficacious | pIC50 (VCAM1 [4]): 7.06 | Fold less sensitive than 1, SF-295 cells (SF-295 GBM cells): 5 fold | Hsp70 expression (Hsp70): upregulation | Inhibition of VEGF-A at 24 h (VEGF-A): statistically significant inhibition | Level of VCAM1 transiently expressed in HEK293 cells (VCAM1 [5]): statistically significant decreases | BiP expression, GSC line 83 (BiP; 1 250 nM and 500 nM, 2 3 µM, 72 h): decrease | BiP expression (BiP): suppressed | Number of the 43 secreted proteins whose expression was decreased by <50% [6]: 24

CC[C@H](C)[C@H]1C(=O)N[C@@H](C)C(=O)N(C)[C@@H](CC(C)C)C(=O)N[C@@H](Cc2ccc(OC)cc2)C(=O)N(C)[C@@H](C)C(=O)O[C@H](C)[C@H](N(C)C(=O)[C@H](CC(C)C)N(C)C(=O)[C@H](COC)N(C)C(=O)[C@@H](OC(=O)[C@H](C(C)C)N(C)C)C(C)C)C(=O)N(C)[C@@H](COC)C(=O)N1C [compound 3, [L-Hiv^2, L-MeAla^11]-CbA] (NMe2Val-[Hiv][NMeS](Me)[NMeL][NMeT][NMeS](Me)[NMeI]A[NMeL]Y(Me)[NMeA]; ester 4-C)
Cell viability of HCT116 cells at 72 h ([1]; 72 h, 0.3 nM–3 μM): no change in the cell viability | Response of R66I mutant HCT116 cells at the extended end point ([1]; 6 days (3 + 3 day exposure)): pattern of resistance | Response of mutant Sec61(R66I) HEK293 cells relative to WT [2]: patterns of resistance | pEC50 [3]: > 5.22 | Efficacy in suppressing TNFα-stimulated VCAM1 expression (VCAM1 [4]): partially effective | pIC50 (VCAM1 [4]): 6.21 | Cytotoxic efficacy range (cancer cell lines): micromolar range | CALR expression (calreticulin (CALR)): less sensitive | pIC50 ([7]; read-out: IC50, inhibition of GLuc secretion, U87-MG cells expressing GLuc, conditioned medium): > 7.70 | Inhibition of VEGF-A at 24 h (VEGF-A): statistically significant inhibition | Level of VCAM1 transiently expressed in HEK293 cells (VCAM1 [5]): statistically significant decreases | BiP expression (BiP): no statistically significant change | Number of the 43 secreted proteins whose expression was decreased by <50% [6]: 18

CC[C@H](C)[C@@H]1C(=O)N[C@@H](C)C(=O)N(C)[C@@H](CC(C)C)C(=O)N[C@@H](Cc2ccc(OC)cc2)C(=O)N(C)[C@H](C)C(=O)O[C@H](C)[C@H](N(C)C(=O)[C@H](CC(C)C)N(C)C(=O)[C@H](COC)N(C)C(=O)[C@@H](OC(=O)[C@H](C(C)C)N(C)C)C(C)C)C(=O)N(C)[C@@H](COC)C(=O)N1C [compound 4, [L-Hiv^2, D-allo-Ile^7]-CbA] (NMe2Val-[Hiv][NMeS](Me)[NMeL][NMeT][NMeS](Me)[dNMeaIle]A[NMeL]Y(Me)[dNMeA]; ester 4-C)
Functional inhibition of GLuc secretion [7]: loss of functional efficacy

CC[C@H](C)[C@@H]1C(=O)N[C@@H](C)C(=O)N(C)[C@@H](CC(C)C)C(=O)N[C@@H](Cc2ccc(OC)cc2)C(=O)N(C)[C@@H](C)C(=O)O[C@H](C)[C@H](N(C)C(=O)[C@H](CC(C)C)N(C)C(=O)[C@H](COC)N(C)C(=O)[C@@H](OC(=O)[C@H](C(C)C)N(C)C)C(C)C)C(=O)N(C)[C@@H](COC)C(=O)N1C [compound 5, [L-Hiv^2, D-allo-Ile^7, L-MeAla^11]-CbA] (NMe2Val-[Hiv][NMeS](Me)[NMeL][NMeT][NMeS](Me)[dNMeaIle]A[NMeL]Y(Me)[NMeA]; ester 4-C)
Functional inhibition of GLuc secretion [7]: loss of functional efficacy

C[C@@]12OC(=O)[C@]1([C@@H](O)[C@@H]1C=CCCC1)NC(=O)[C@@H]2CCCl [marizomib, reference compound]
Effect of Sec61α R66I mutation on cytotoxic response relative to WT HCT116 cells [1]: did not change the cytotoxic efficacy | Response of mutant Sec61(R66I) HEK293 cells relative to WT [2]: highly sensitive

C/C=C(/C)C(=O)O[C@H]1C(C)=C2[C@H]([C@@H]1OC(=O)CCCCCCC)[C@@](C)(OC(C)=O)C[C@H](OC(=O)CCC)[C@@]1(O)[C@H]2OC(=O)[C@@]1(C)O [thapsigargin, reference compound]
BiP, CHOP, sXBP1, GADD34 and IRE1 mRNA expression in GSCs [8]: marked upregulation
